Converted amounts (≈) assume the structure as drawn. The source made the active and inactive calls. No cut-off for these calls is given here.
Tests used:
[1] = system: Pichia kudriavzevii; test: Antifungal activity against Candida krusei E28 after 24 hrs by broth microdilution method; assay type: functional; conditions: E28, 24 h
Outline: (§1)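 Broth microdilution in RPMI 1640 with glutamine, fluconazole as reference. For yeasts, MIC is ≥80% growth reduction (IC80) versus control. For filamentous fungi, the value is expressed as IC50. Readings at 24 and 48 h.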

[2] = system: Klebsiella pneumoniae; test: Antibacterial activity against Klebsiella pneumoniae D 11750/08 at 500 micromol/L after 24 to 48 hrs by broth microdilution method; assay type: functional, organism-based
Outline: (§2)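 Broth microdilution in Mueller–Hinton broth, compounds dissolved in DMSO, tested over a dilution series from 500 downward. MIC taken as ≥95% growth reduction (IC95) versus drug-free control. Benzylpenicillin comparator. Readings at 24 and 48 h.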

[3] = system: Trichosporon asahii; test: Antifungal activity against Trichosporon asahii 1188 after 48 hrs by broth microdilution method; assay type: functional; conditions: Trichosporon asahii, 1188, 48 h; outline: as §1
[4] = system: Candida tropicalis; test: Antifungal activity against Candida tropicalis 156 at 500 micromol/L after 24 to 48 hrs by broth microdilution method; assay type: functional, organism-based; outline: as §1
[5] = system: Escherichia coli; test: Antibacterial activity against Escherichia coli CCM 4517 at 500 micromol/L after 24 to 48 hrs by broth microdilution method; assay type: functional, organism-based; outline: as §2
[6] = system: Enterococcus sp.; test: Antibacterial activity against Enterococcus sp. J 14365/08 at 500 micromol/L after 24 to 48 hrs by broth microdilution method; assay type: functional, organism-based; outline: as §2
[7] = system: Mycobacterium avium; test: Antimycobacterial activity against isoniazid, rifampicin, ethambutol and ofloxacin-resistant Mycobacterium avium My 330/88 after 21 days; assay type: functional; conditions: My 330/88, 504 h
Outline: (§3)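 Micromethod MIC in Šula's semisynthetic medium at 37 °C. Compounds added in DMSO at 1000 down to 0.032 µmol/L. Isoniazid standard in sterile water at 0.5–250 µmol/L. Inocula: H37Rv 10^3, M. avium 10^5, M. kansasii 10^4. Read at 14 and 21 d, plus 7 d for M. kansasii.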

[8] = system: Mycobacterium kansasii; test: Antimycobacterial activity against Mycobacterium kansasii My 235/80 after 14 days; assay type: functional; conditions: My 235/80, 336 h; outline: as §3
[9] = system: Mycobacterium kansasii; test: Antimycobacterial activity against Mycobacterium kansasii My 235/80 after 7 days; assay type: functional; conditions: My 235/80, 168 h; outline: as §3
[10] = system: Pichia kudriavzevii; test: Antifungal activity against Candida krusei E28 after 48 hrs by broth microdilution method; assay type: functional; conditions: E28, 48 h; outline: as §1
[11] = system: Nakaseomyces glabratus; test: Antifungal activity against Candida glabrata 20/I at 500 micromol/L after 24 to 48 hrs by broth microdilution method; assay type: functional, organism-based; outline: as §1
[12] = system: Staphylococcus aureus; test: Antibacterial activity against Staphylococcus aureus CCM 4516/08 after 24 hrs by broth microdilution method; assay type: functional; conditions: CCM 4516/08, 24 h; outline: as §2
[13] = system: Mycobacterium kansasii; test: Antimycobacterial activity against Mycobacterium kansasii 6509/96 after 7 days; assay type: functional; conditions: 6509/96, 168 h; outline: as §3
[14] = system: Lichtheimia corymbifera; test: Antifungal activity against Absidia corymbifera 272 after 48 hrs by broth microdilution method; assay type: functional; conditions: Lichtheimia corymbifera, 272, 48 h; outline: as §1
[15] = system: Klebsiella pneumoniae; test: Antibacterial activity against ESBL-positive Klebsiella pneumoniae J 14368/08 at 500 micromol/L after 24 to 48 hrs by broth microdilution method; assay type: functional, organism-based; outline: as §2
[16] = system: Mycobacterium tuberculosis; test: Antimycobacterial activity against Mycobacterium tuberculosis H37Rv My 331/88 after 14 days; assay type: functional; conditions: H37Rv My 331/88, 336 h; outline: as §3
[17] = system: Mycobacterium kansasii; test: Antimycobacterial activity against Mycobacterium kansasii My 235/80 after 21 days; assay type: functional; conditions: My 235/80, 504 h; outline: as §3
[18] = system: Lichtheimia corymbifera; test: Antifungal activity against Absidia corymbifera 272 after 24 hrs by broth microdilution method; assay type: functional; conditions: Lichtheimia corymbifera, 272, 24 h; outline: as §1
[19] = system: Staphylococcus aureus; test: Antibacterial activity against methicillin-resistant Staphylococcus aureus H 5996/08 after 24 hrs by broth microdilution method; assay type: functional; conditions: H 5996/08, 24 h; outline: as §2
[20] = system: Staphylococcus aureus; test: Antibacterial activity against Staphylococcus aureus CCM 4516/08 after 48 hrs by broth microdilution method; assay type: functional; conditions: CCM 4516/08, 48 h; outline: as §2
[21] = system: Staphylococcus epidermidis; test: Antibacterial activity against Staphylococcus epidermidis H 6966/08 after 48 hrs by broth microdilution method; assay type: functional; conditions: H 6966/08, 48 h; outline: as §2
[22] = system: Staphylococcus aureus; test: Antibacterial activity against methicillin-resistant Staphylococcus aureus H 5996/08 after 48 hrs by broth microdilution method; assay type: functional; conditions: H 5996/08, 48 h; outline: as §2
[23] = system: Mycobacterium kansasii; test: Antimycobacterial activity against Mycobacterium kansasii 6509/96 after 21 days; assay type: functional; conditions: 6509/96, 504 h; outline: as §3
[24] = system: Aspergillus fumigatus; test: Antifungal activity against Aspergillus fumigatus 231 after 24 hrs by broth microdilution method; assay type: functional; conditions: Aspergillus fumigatus, 231, 24 h; outline: as §1
[25] = system: Staphylococcus epidermidis; test: Antibacterial activity against Staphylococcus epidermidis H 6966/08 after 24 hrs by broth microdilution method; assay type: functional; conditions: H 6966/08, 24 h; outline: as §2
[26] = system: HepG2; test: Cytotoxicity against human HepG2 cells after 24 hrs by CellTiter assay; assay type: cell-based; conditions: HepG2, 24 h
Outline: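 HepG2 cells (passage 27–33) in MEM with 10% FBS, L-glutamine and NEAA, seeded at 1×10^4 per well. Treated next day with compounds at 0.1–100 µM (or 0.1–25 µmol/L), triplicates, <1% DMSO, for 24 h at 37 °C, 5% CO2. MTS reagent added for 2 h, absorbance read at 490 nm. IC50 taken against untreated (100%) and 10% DMSO (0%) controls.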

[27] = system: Pseudomonas aeruginosa; test: Antibacterial activity against Pseudomonas aeruginosa CCM 1961 at 500 micromol/L after 24 to 48 hrs by broth microdilution method; assay type: functional, organism-based; outline: as §2
[28] = system: Mycobacterium tuberculosis; test: Antimycobacterial activity against Mycobacterium tuberculosis H37Rv My 331/88 after 21 days; assay type: functional; conditions: H37Rv My 331/88, 504 h; outline: as §3
[29] = system: Candida albicans; test: Antifungal activity against Candida albicans ATCC 44859 after 48 hrs by broth microdilution method; assay type: functional; conditions: ATCC 44859, 48 h; outline: as §1
[30] = system: Trichophyton mentagrophytes; test: Antifungal activity against Trichophyton mentagrophytes 445 after 72 hrs by broth microdilution method; assay type: functional; conditions: Trichophyton mentagrophytes, 445, 72 h
Outline: (§4)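 Filamentous dermatophyte tested by broth microdilution in RPMI 1640 with glutamine, fluconazole as reference. Value expressed as IC50 relative to growth control. Read at 72 and 120 h.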

[31] = system: Aspergillus fumigatus; test: Antifungal activity against Aspergillus fumigatus 231 after 48 hrs by broth microdilution method; assay type: functional; conditions: Aspergillus fumigatus, 231, 48 h; outline: as §1
[32] = system: Candida albicans; test: Antifungal activity against Candida albicans ATCC 44859 after 24 hrs by broth microdilution method; assay type: functional; conditions: ATCC 44859, 24 h; outline: as §1
[33] = system: Trichosporon asahii; test: Antifungal activity against Trichosporon asahii 1188 after 24 hrs by broth microdilution method; assay type: functional; conditions: Trichosporon asahii, 1188, 24 h; outline: as §1
[34] = system: Mycobacterium kansasii; test: Antimycobacterial activity against Mycobacterium kansasii 6509/96 after 14 days; assay type: functional; conditions: 6509/96, 336 h; outline: as §3
[35] = system: Mycobacterium avium; test: Antimycobacterial activity against isoniazid, rifampicin, ethambutol and ofloxacin-resistant Mycobacterium avium My 330/88 after 14 days; assay type: functional; conditions: My 330/88, 336 h; outline: as §3
[36] = system: Trichophyton mentagrophytes; test: Antifungal activity against Trichophyton mentagrophytes 445 after 120 hrs by broth microdilution method; assay type: functional; conditions: Trichophyton mentagrophytes, 445, 120 h; outline: as §4

SMILES	MIC80 [1] [µM]	MIC80 [3] [µM]	MIC [7] [µM]	MIC [8] [µM]	MIC [9] [µM]	MIC80 [10] [µM]	MIC95 [12] [µM]	MIC [13] [µM]	MIC50 [14] [µM]	MIC [16] [µM]	MIC [17] [µM]	MIC50 [18] [µM]	MIC95 [19] [µM]	MIC95 [20] [µM]	MIC95 [21] [µM]	MIC95 [22] [µM]	MIC [23] [µM]	MIC [28] [µM]	MIC [34] [µM]	MIC [35] [µM]	further results
CCOP(=O)(OCC)Oc1ccc(Cl)cc1C(=O)Nc1ccc(C(F)(F)F)cc1	125 (≈ 56.5 µg/mL)	250 (≈ 113 µg/mL)	4 (≈ 1.81 µg/mL)	2 (≈ 0.904 µg/mL)	1 (≈ 0.452 µg/mL)	> 250	31.2 (≈ 14.1 µg/mL)	2 (≈ 0.904 µg/mL)	> 250	1 (≈ 0.452 µg/mL)	2 (≈ 0.904 µg/mL)	> 250	62.5 (≈ 28.2 µg/mL)	31.2 (≈ 14.1 µg/mL)	31.2 (≈ 14.1 µg/mL)	62.5 (≈ 28.2 µg/mL)	2 (≈ 0.904 µg/mL)	1 (≈ 0.452 µg/mL)	2 (≈ 0.904 µg/mL)	4 (≈ 1.81 µg/mL)	Activity [2]: inactive; Activity [4]: inactive; Activity [5]: inactive; Activity [6]: inactive; Activity [11]: inactive; Activity [15]: inactive; MIC50 [24]: > 250 µM; MIC95 [25]: 31.2 µM (≈ 14.1 µg/mL); IC50 [26]: 2.33 µM; Activity [27]: inactive; MIC80 [29]: > 250 µM; MIC50 [30]: 31.2 µM (≈ 14.1 µg/mL); MIC50 [31]: > 250 µM; MIC80 [32]: 125 µM (≈ 56.5 µg/mL); MIC80 [33]: 125 µM (≈ 56.5 µg/mL); MIC50 [36]: 31.2 µM (≈ 14.1 µg/mL)
NNC(=O)c1ccncc1 [ISONIAZID]	–	–	> 250	> 250	> 250	–	–	2 (≈ 0.274 µg/mL)	–	0.5 (≈ 0.0686 µg/mL)	> 250	–	–	–	–	–	4 (≈ 0.549 µg/mL)	1 (≈ 0.137 µg/mL)	4 (≈ 0.549 µg/mL)	250 (≈ 34.3 µg/mL)	–
Nc1ccc(C(=O)O)c(O)c1 [AMINOSALICYLIC ACID]	–	–	125 (≈ 19.1 µg/mL)	1000 (≈ 153 µg/mL)	125 (≈ 19.1 µg/mL)	–	–	32 (≈ 4.9 µg/mL)	–	62.5 (≈ 9.57 µg/mL)	> 1000	–	–	–	–	–	500 (≈ 76.6 µg/mL)	62.5 (≈ 9.57 µg/mL)	125 (≈ 19.1 µg/mL)	32 (≈ 4.9 µg/mL)	–
CC1(C)S[C@@H]2[C@H](NC(=O)Cc3ccccc3)C(=O)N2[C@H]1C(=O)O [PENICILLIN G]	–	–	–	–	–	–	0.98 (≈ 0.328 µg/mL)	–	–	–	–	–	62.5 (≈ 20.9 µg/mL)	0.98 (≈ 0.328 µg/mL)	250 (≈ 83.6 µg/mL)	125 (≈ 41.8 µg/mL)	–	–	–	–	MIC95 [25]: 250 µM (≈ 83.6 µg/mL)
OC(Cn1cncn1)(Cn1cncn1)c1ccc(F)cc1F [FLUCONAZOLE]	> 50	9 (≈ 2.76 µg/mL)	–	–	–	> 50	–	–	> 50	–	–	> 50	–	–	–	–	–	–	–	–	MIC50 [24]: > 50 µM; MIC80 [29]: 2 µM (≈ 0.613 µg/mL); MIC50 [30]: 17 µM (≈ 5.21 µg/mL); MIC50 [31]: > 50 µM; MIC80 [32]: 1 µM (≈ 0.306 µg/mL); MIC80 [33]: 4 µM (≈ 1.23 µg/mL); MIC50 [36]: 26 µM (≈ 7.96 µg/mL)
